According to ChEMBL document CHEMBL1133004, “3-Alkylamino-4H-pyrido[2,3-e]-1,2,4-thiadiazine 1,1-dioxides structurally related to diazoxide and pinacidil as potassium channel openers acting on vascular smooth muscle cells: design, synthesis, and pharmacological evaluation” (2000):

Assays:
Assay type in all cases: functional
[1] = species on record: Rattus norvegicus; assay: Effect on Oxytocin-Induced contractions of rat uterus at 10 uM
In short: (§1)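 Uterine horns from fed Wistar rats (150-200 g) primed the day before with im diethylstilboestrol dipropionate (0.1 mL/100 g of 1 mg/mL oily solution). Horns were superfused with Tyrode at 37 °C under O2/CO2 (95/5). 20 mU oxytocin was injected at 10-min intervals until contractions (AUC) were constant, then repeated ≥3 times per drug concentration. Response is given as % of the drug-free oxytocin contraction.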

[2] = species on record: Cavia porcellus; assay: Inhibition of electrically stimulated contractions of guinea pig ileum segments.; conditions: read-out: ED50 (the source's name)
In short: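 Ileum segments (4 cm, taken ≥10 cm from cecum) from adult guinea pigs (300-400 g), 1 g initial load, Krebs-bicarbonate at 37 °C, gassed 95% O2/5% CO2. Coaxial stimulation at 0.5-ms pulses, 0.1 Hz, 5-25 V, with isometric recording. Drug was added cumulatively to maximal effect and expressed as % of the 5-min pre-drug response. ED50 was assessed graphically.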

[3] = species on record: Rattus norvegicus; assay: Effect on Oxytocin-Induced contractions of rat uterus at 50 uM; in short: as §1
[4] = species on record: Rattus norvegicus; assay: Insulin secretion from rat pancreatic islets (RIS) in the presence of 16.7 mM glucose at 50 uM
In short: (§2)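 Collagenase-isolated islets from fed Wistar rats (180-220 g), in groups of 10. Preincubated 30 min at 37 °C in bicarbonate salt medium with 2.8 mM glucose and 0.5% albumin under O2/CO2. Then incubated 90 min at 37 °C with 16.7 mM glucose plus drug. Insulin was measured by radioimmunoassay against a rat insulin standard and reported as % residual release.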

[5] = species on record: Rattus norvegicus; assay: Concentration giving 50% relaxation of the 30 mM KCL-induced contraction of rat aorta rings; conditions: read-out: ED50 (the source's name)
In short: (§3)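 Endothelium-denuded aortic rings (3-4 mm) from fed Wistar rats (250-300 g), held at 1 g tension in Krebs-bicarbonate at 37 °C under O2/CO2 (95/5), isometric recording. After 60 min equilibration, contracted with 30 or 80 mM KCl as specified. At plateau, drug was added cumulatively to maximal relaxation or 1 mM. Glibenclamide (1 or 10 µM) was present throughout where stated. ED50 was read graphically as 50% inhibition of the KCl plateau.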

[6] = species on record: Rattus norvegicus; assay: Effect on Oxytocin-Induced contractions of rat uterus at 100 uM; in short: as §1
[7] = species on record: Rattus norvegicus; assay: Effect on Insulin secretion from rat pancreatic islets (RIS) in the presence of 16.7 mM glucose at 10 uM; in short: as §2
[8] = species on record: Rattus norvegicus; assay: Effect on contractile activity of 30 mM potassium-Depolarized rat aorta incubated in the absence of Glibenclamide; conditions: read-out: ED50 (the source's name); in short: as §3
[9] = species on record: Rattus norvegicus; assay: Effect on contractile activity of 30 mM potassium-Depolarized rat aorta incubated in the presence of 1 uM Glibenclamide; conditions: read-out: ED50 (the source's name); in short: as §3
[10] = species on record: Rattus norvegicus; assay: Effect on contractile activity of 30 mM potassium-Depolarized rat aorta incubated in the presence of 10 uM Glibenclamide; conditions: read-out: ED50 (the source's name); in short: as §3
[11] = species on record: Rattus norvegicus; assay: Effect on contractile activity of 80 mM potassium-Depolarized rat aorta; conditions: read-out: ED50 (the source's name); in short: as §3
[12] = species on record: Rattus norvegicus; assay: Effect on Oxytocin-Induced contractions of rat uterus at concentrations 100 uM; in short: as §1
[13] = species on record: Rattus norvegicus; assay: Effect on Oxytocin-Induced contractions of rat uterus at concentrations 50 uM; in short: as §1
[14] = species on record: Rattus norvegicus; assay: Effect on Oxytocin-Induced contractions of rat uterus at concentrations 10 uM; in short: as §1
[15] = species on record: Rattus norvegicus; assay: Compound is evaluated for the effect on Oxytocin-Induced contractions of rat uterus at 100 uM; in short: as §1
[16] = species on record: Rattus norvegicus; assay: Compound is evaluated for the effect on Oxytocin-Induced contractions of rat uterus at 50 uM; in short: as §1
[17] = species on record: Rattus norvegicus; assay: Compound is evaluated for the effect on Oxytocin-Induced contractions of rat uterus at 10 uM; in short: as §1

Row | Compound | EC50 [2] | RIS [4] | EC50 [5] | also measured
1 | C[C@H](NC1=NS(=O)(=O)c2cc(Cl)cnc2N1)C1CCCCC1 | 20.4 µM | 11.8% | 3.8 µM | Contraction [1]: 84.9%; Contraction [3]: 71.4%; Contraction [6]: 43.7%; RIS [7]: 71.9%
2 | CC(C)NC1=NS(=O)(=O)c2cccnc2N1 | > 300 µM | 78.7% | 132 µM | –
3 | CCC(C)NC1=NS(=O)(=O)c2cc(Cl)cnc2N1 (stereo unspecified) | – | 62.7% | 20 µM | –
4 | C[C@@H](NC1=NS(=O)(=O)c2cc(Cl)cnc2N1)C1CCCCC1 | 13.6 µM | 6.7% | 3.5 µM | Contraction [1]: 70.6%; EC50 [8]: 3.7 µM; EC50 [9]: 5 µM; Contraction [3]: 50.9%; EC50 [10]: 8.6 µM; EC50 [11]: 12.3 µM; Contraction [6]: 22.9%; RIS [7]: 71.3%
5 | O=S1(=O)N=C(NCc2ccccc2)Nc2ncccc21 | > 300 µM | 86.2% | 21.9 µM | –
6 | CC(Cc1ccc(O)cc1)NCC(O)c1cc(O)cc(O)c1 (stereo unspecified) [FENOTEROL] | – | – | – | Contraction [12]: 35.5%; Contraction [13]: 36.3%; Contraction [14]: 38.4%
7 | CC(N/C(=N\C#N)Nc1ccncc1)C(C)(C)C (stereo unspecified) [PINACIDIL ANHYDROUS] | 9.2 µM | 92.1% | 0.5 µM | Contraction [15]: 38.1%; EC50 [8]: 0.2 µM; EC50 [9]: 10.4 µM; EC50 [10]: 42.5 µM; Contraction [16]: 35.5%; Contraction [17]: 58.1%; EC50 [11]: 16 µM; RIS [7]: 96%
8 | O=S1(=O)N=C(NCC2CCCCC2)Nc2ncccc21 | 145 µM | 94.2% | 45.7 µM | –
9 | CC(C)C(C)NC1=NS(=O)(=O)c2cc(Cl)cnc2N1 (stereo unspecified) | > 300 µM | 59.3% | 10.6 µM | EC50 [8]: 8.2 µM; EC50 [9]: 34.1 µM; EC50 [10]: 45.1 µM; EC50 [11]: 49.3 µM
10 | C[C@H](NC1=NS(=O)(=O)c2cccnc2N1)C1CCCCC1 | > 300 µM | 76.2% | 25.2 µM | –
11 | O=S1(=O)NC(NCC2CCCCC2)=Nc2ncc(Cl)cc21 | 17.4 µM | 57.7% | 38.2 µM | Contraction [1]: 96.3%; Contraction [3]: 95.1%; Contraction [6]: 90.4%; RIS [7]: 76.8%
12 | CC(C)NC1=NS(=O)(=O)c2cc(Cl)cnc2N1 | > 300 µM | 74.4% | 14.6 µM | –
13 | O=S1(=O)NC(NCc2ccccc2)=Nc2ncc(Cl)cc21 | – | 74.1% | 43.6 µM | Contraction [1]: 108.2%; Contraction [3]: 98.9%; Contraction [6]: 71.9%
14 | C[C@@H](NC1=NS(=O)(=O)c2cccnc2N1)C1CCCCC1 | > 300 µM | 79.9% | 29.2 µM | –
15 | CC(NC1=NS(=O)(=O)c2cc(Cl)cnc2N1)C(C)(C)C (stereo unspecified) | > 300 µM | 41.5% | 2.3 µM | Contraction [15]: 51%; EC50 [8]: 1.6 µM; EC50 [9]: 22.6 µM; EC50 [10]: 33.9 µM; Contraction [16]: 67.9%; Contraction [17]: 97.6%; EC50 [11]: 33 µM
16 | CC(C)C(C)NC1=NS(=O)(=O)c2cnccc2N1 (stereo unspecified) | > 300 µM | 7.1% | 154 µM | RIS [7]: 26.8%
17 | CC1=NS(=O)(=O)c2cc(Cl)cnc2N1 | – | 87.4% | > 300 µM | –
18 | CCC(C)NC1=NS(=O)(=O)c2cccnc2N1 (stereo unspecified) | – | 85.9% | 50.9 µM | –
19 | CC(NC1=NS(=O)(=O)c2cccnc2N1)C(C)(C)C (stereo unspecified) | > 300 µM | 98.9% | 7.5 µM | Contraction [12]: 57.5%; EC50 [8]: 10.1 µM; EC50 [9]: 65.2 µM; EC50 [10]: 107 µM; Contraction [13]: 68%; EC50 [11]: > 300 µM; Contraction [14]: 93.8%
20 | C[C@H](NC1=NS(=O)(=O)c2cc(Cl)cnc2N1)c1ccccc1 | – | 45.9% | 21.2 µM | Contraction [1]: 91%; Contraction [3]: 79.3%; Contraction [6]: 41.1%
21 | C[C@@H](NC1=NS(=O)(=O)c2cccnc2N1)c1ccccc1 | > 300 µM | 71.6% | 65.2 µM | –
22 | CC(C)C(C)NC1=NS(=O)(=O)c2cccnc2N1 (stereo unspecified) | > 300 µM | 87.9% | 27.1 µM | EC50 [8]: 27.1 µM; EC50 [11]: > 300 µM
23 | C[C@@H](NC1=NS(=O)(=O)c2cc(Cl)cnc2N1)c1ccccc1 | – | 52.3% | 38.8 µM | Contraction [1]: 88.4%; Contraction [3]: 59.4%; Contraction [6]: 32.6%
24 | CC1=Nc2ccc(Cl)cc2S(=O)(=O)N1 [DIAZOXIDE] | > 300 µM | 28.8% | 19.3 µM | Contraction [15]: 67.7%; EC50 [8]: 19.5 µM; EC50 [9]: 85.8 µM; EC50 [10]: 163 µM; Contraction [16]: 76.3%; Contraction [17]: 93.8%; EC50 [11]: > 300 µM; RIS [7]: 70%
25 | C[C@H](NC1=NS(=O)(=O)c2cccnc2N1)c1ccccc1 | > 300 µM | 73.3% | 9.9 µM | –
